Compounds with a hit are over-represented: about 2.4% of the library has one in this group of screens.
NPY-Y2 antag = NPY-Y2 (human) receptor antagonism; P49146; NPY-Y2 expressing cells, antagonist mode; inhibition, % at 2.7 µM; hit rate 0.99% among 140,000;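 note: 0% = vehicle with agonist challenge and 100% = reference antagonist with challenge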
S1P4 agonist = agonists of human S1P4 receptor; hit rate 0.35% among 220,000; activation, % at 4.98 µM; S1P4-expressing cell line, agonist reporter assay; O95977; in the data active = activation above about 11%;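 note: 0% = DMSO vehicle and 100% = reference agonist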
Target sequence (O95977 whole entry, looked up): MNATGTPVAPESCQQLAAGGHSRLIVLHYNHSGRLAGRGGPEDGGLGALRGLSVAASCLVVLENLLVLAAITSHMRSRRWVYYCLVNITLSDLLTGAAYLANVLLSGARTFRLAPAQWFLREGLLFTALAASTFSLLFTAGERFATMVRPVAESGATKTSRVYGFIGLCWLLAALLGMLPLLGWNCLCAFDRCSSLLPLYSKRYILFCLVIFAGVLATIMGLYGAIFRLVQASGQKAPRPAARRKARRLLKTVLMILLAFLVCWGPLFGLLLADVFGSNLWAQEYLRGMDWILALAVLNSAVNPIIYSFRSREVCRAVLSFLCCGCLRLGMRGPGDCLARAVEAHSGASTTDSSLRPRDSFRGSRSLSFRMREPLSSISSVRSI
NPY-Y1 antag = NPY-Y1 (human) receptor antagonism. hit rate 1% among 200,000. P25929. HEK293-CNG Y1 cells, membrane potential fluorescence; NPY at EC95, then isoproterenol. inhibition, % at 3.6 µM. AID 1040;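 active = inhibition above the campaign mean inhibition of all tested compounds plus 3 SD, cut at about 20% in these data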;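 note: 0% = DMSO wells given NPY plus isoproterenol and 100% = isoproterenol alone without NPY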
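Assay system: HEK293 cells with Y1 receptor plus CNG channel | Probe or stimulus: NPY (25 nM), isoproterenol (1 µM), Ro 20-1724 (25 µM) | Timing: Compound incubation 1 h at room temperature, readout 45 min post-stimulation | Measured by: Membrane-potential fluorescent dye readout | Benchmarks: High control isoproterenol alone, low control NPY with isoproterenol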
NPY-Y2 PAM-ag = potentiates or activates human NPY-Y2 receptor. activation, % at 3.6 µM. P49146. hit rate 0.45% among 220,000. AID 1359. cells expressing NPY-Y2, potentiator/agonist read-out; in the data active = activation above about 27%;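 note: cells stimulated with NPY near EC25 plus isoproterenol at EC100; 0% = vehicle plus submaximal agonist and 100% = vehicle plus saturating agonist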
S1P4 antag = human S1P4 receptor antagonism; O95977; S1P4-expressing cells, antagonist mode, reporter read-out; inhibition, % at 4.98 µM; hit rate 0.26% among 220,000; AID 1510; in the data active = inhibition above about 29%;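 note: 0% = wells stimulated with agonist and 100% = vehicle wells without agonist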
NPY1 pot ag = human NPY-Y1 potentiation or agonism, primary screen; P25929; NPY-Y1 expressing cells, potentiator/agonist activation; activation, % at 3.6 µM; hit rate 0.37% among 220,000; in the data active = activation above about 33%, passing the limit was not always enough;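 note: cells stimulated with NPY at EC10 then isoproterenol at EC100; 0% = low agonist plus stimulus and 100% = saturating agonist plus stimulus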
NPY-Y1 ant conf = human NPY-Y1 antagonism, confirmation. shares compounds with NPY-Y1 antag. HEK293-CNG NPY-Y1, membrane potential fluorescence, cAMP; NPY challenge against isoproterenol-raised cAMP. inhibition, % at 3.6 µM. hit rate 21% among 1,200. AID 1254; in the data active = inhibition above about 20%;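 note: 0% = vehicle with agonist plus stimulus and 100% = stimulus alone without agonist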
NPY2 antag ctr = counter-screen for NPY-Y1 antagonists: human NPY-Y2 antagonism; inhibition, % at 3.6 µM; hit rate 28% among 1,200; AID 1255; shares compounds with NPY-Y1 antag; HEK293 NPY-Y2 CNG membrane potential fluorescence; cells given NPY, then isoproterenol;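 note: 0% = DMSO with agonist challenge and 100% = reference antagonist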
Starred values were filed as active, the others as inactive; x = not tested or not shown; ! = repeats disagree. Cut-off read from the data, not from the text of the source, unless noted: active = inhibition above about 17%; inactive = the rest.

SMILES	NPY-Y2 antag	S1P4 agonist	NPY-Y1 antag	NPY-Y2 PAM-ag	S1P4 antag	NPY1 pot ag	NPY-Y1 ant conf	NPY2 antag ctr
Cc1nc2ccccc2c(=O)n1NC(=O)Cc1ccc([N+](=O)[O-])cc1	x	-1	-1	14	-13	5	x	x
O=C(CN1CCN(C2CCCCC2)CC1)Nc1ccccc1-c1ccccc1	17	-1	21*	-15	6	-36	6	12
CC(=O)N/N=C(\C)C1COc2ccccc2O1 (configuration not stated)	x	0	x	3	10	-1	x	x
Cc1ccc2nc(SCC3CCCCO3)[nH]c2c1 (configuration not stated)	x	-1	x	-6	-13	15	x	x
Nc1cc(C(=O)N/N=C/c2cccc([N+](=O)[O-])c2)n[nH]c1=O	x	1	x	9	-10	15	x	x
Cc1ccc(C(C)C)c(OCc2n[nH]c(=S)o2)c1	x	2	23*	-23	-16	-9	6	10
CN(C)S(=O)(=O)c1ccc(Cl)c(NC(=O)COC(=O)C2CSC3(C)CCC(=O)N23)c1 (configuration not stated)	-1	0	0	6	-8	-23	x	x
CCCCc1nc2cc(Cl)ccc2o1	x	1	-4	7	6	7	x	x
O=C(COc1ccc(Cl)cc1)Nc1nnc(C2=COCCO2)o1	x	0	22*	-32	-4	-19	10	7
CCCC(C)C(=O)Nc1nc(C)c(-c2csc(Nc3ccccc3OC)n2)s1 (configuration not stated)	9	0	24*	-14	-13	2	13	6
CCOC(=O)c1cc2c(=O)n3ccccc3nc2n(C(C)C)c1=NC(=O)c1ccco1	x	5	-1	14	-14	21	x	x
Cn1c(SCC(=O)NNC(=O)Nc2ccccc2)nnc1-c1ccccc1	x	-1	x	2	8	-10	x	x
O=C(C1c2ccccc2C(=O)N2CCc3ccccc3C12)N1CCN(Cc2ccccc2)CC1 (configuration not stated)	10	1	22*	-1	-9	6	6	3
COc1cccc(CC2(CO)CCCN(Cc3c(C)cc(C)cc3-n3cccn3)C2)c1 (configuration not stated)	x	2	38*	-39	18	-37	24*	20*
COc1ccc(OC)c(C(c2nnnn2C2CCCC2)N2CCN(c3ccccc3F)CC2)c1 (configuration not stated)	13	0	22*	-19	4	6	6	8
c1ccc(-c2csc3ncnc(NCCN4CCOCC4)c23)cc1	3	0	-5	1	-3	1	x	x
CCOc1ccc(S(=O)(=O)N2c3ccccc3CC2C)cc1 (configuration not stated)	15	2	38*	-10	6	-27	8	17*
CCC1(C)Cc2ccccc2-c2[nH][nH]c(=O)c21 (configuration not stated)	x	1	55*	-3	2	-6	18	4
COc1ccc(C2Nc3cc(OC)ccc3-n3cccc32)cc1 (configuration not stated)	x	2	x	11	-1	-14	x	x
Cc1c(C)n(Cc2ccccc2)c2ccc(C(=O)OCCCN(C)C)cc12	x	2	22*	-14	-17	-5	29*	37*
Cc1cc(C)c(OC2(c3ccccc3)OC(=O)c3ccccc32)c(C)c1 (configuration not stated)	16	1	31*	-17	-7	-8	11	7
COc1ccc(Cn2c(=O)sc3ccccc3c2=O)cc1	x	0	9	3	12	-18	x	x
C/C(=N\Nc1nc2ccccc2s1)c1ccc(Br)s1	x	3	31*	11	-3	26	8	20*
NCCOc1ccc(C23CC4CC(CC(C4)C2)C3)cc1	x	5	22*	-14	-20	-34	21*	35*
Clc1ccc(SCCOCCN2CCCCC2)cc1	6	4	15	-7	0	-37	x	x
SMILES	NPY-Y2 antag	S1P4 agonist	NPY-Y1 antag	NPY-Y2 PAM-ag	S1P4 antag	NPY1 pot ag	NPY-Y1 ant conf	NPY2 antag ctr
COc1ccccc1OC(=O)c1cc(Cl)nc2ccccc12	0	0	21*	3	14	-2	14	17*
COc1ccccc1-n1cnc2cc(NCc3cccs3)ccc21	10	-1	21*	-5	6	1	9	20*
CCCOc1ccc2oc(=O)c3c(c2c1)CCCN3C(=O)CN1CCN(C(=O)c2ccco2)CC1	0	-2	-2	0	-13	-5	x	x
O=C(O)c1ccc(-c2ccccc2)[nH]c1=O	x	2	x	-2	-7	6	x	x
N#Cc1c(N)nc2c3c(sc(=N)c2c1N)NC(=O)CC3c1c(F)cccc1Cl (configuration not stated)	0	1	-1	-3	-14	13	x	x
O=C(N/N=C/c1ccccc1OC(=O)c1ccc2c(c1)OCO2)c1cccc(F)c1	17	1	21*	-11	-15	-25	16	9
CC(C)Oc1ccc(C(=O)Nc2cccc3cccnc23)cc1	x	0	22*	-25	11	-20	16	24*
CCc1cccc(CC)c1NC(=O)COC(=O)C1(C)CC1(Cl)Cl (configuration not stated)	x	2	29*	-7	3	-4	11	18*
CN1CCSc2ccc(C(=O)Nc3cccc(F)c3)cc21	x	1	x	-10	6	-3	x	x
CN1Cc2cc(C(=O)c3cc(Cl)cc(CSc4ncccn4)c3O)cnc2NC1=O	4	1	21*	-1	8	1	-1	15
CCC(=O)N1CCN(c2ccc(NC(=O)c3cc4ccccc4o3)cc2Cl)CC1	6	1	0	-3	-28	-1	x	x
S=c1[nH]nc(-c2ccc3ccccc3n2)o1	12	-1	20*	-11	-17	-3	11	7
CC(=O)N(CCC(Cc1ccccc1)c1ccc2c(c1)OCO2)Cc1ccccc1F (configuration not stated)	17	3	21*	-5	-8	-16	18	11
CCc1ccc(S(=O)(=O)c2n[nH]n3c2nc(=O)c2ccccc23)cc1	12	1	24*	-12	-8	-11	8	7
O=C(COc1ccc(Cl)cc1Cl)Nc1nnc(C2=COCCO2)o1	x	0	7	-24	-2	-17	x	x
Cc1ccc(C(O)(c2ccccc2)c2ccccc2C(C)N(C)C)c(C)c1 (configuration not stated)	16	1	25*	-36	12	4	21*	32*

Screening results: PubChem, The Scripps Research Institute Molecular Screening Center
